Legend:
[1] = system: Wi-38 normal human lung fibroblast cells; assay: MTT assay against normal human cell line; format: cell-based; details: for IC50: Homo sapiens, WI-38, 72 h, read-out: Wi-38 IC50; for Wi-38 IC100: MTT, 72 h, SI calls it EC100, dose at 100% cell viability, mean ± SEM
Procedure, shortened: (§1)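 Cytotoxicity by MTT, run side by side on MCF-7 and MDA-MB231 breast cancer cells and Wi-38 normal human fibroblasts, with doxorubicin as reference. IC50 was determined for each line, and IC100 also on Wi-38. Selectivity indices express selectivity toward each breast cancer line over the normal Wi-38 cells.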

MDA-MB 231 cells = assay: MTT assay against human breast cancer cell line MDA-MB 231; format: cell-based; details: for IC50: Homo sapiens, MDA-MB-231, 72 h, read-out: MDA-MB 231 IC50; for MDA-MB 231 SI (selectivity index): over Wi-38 normal cells
Procedure, shortened: as §1

MCF-7 cells [2] = assay: MTT assay against human breast cancer cell line MCF-7; format: cell-based; details: for IC50: Homo sapiens, MCF7, 72 h, read-out: MCF-7 IC50; for MCF-7 SI (selectivity index): over Wi-38 normal cells; for cytotoxicity compared to doxorubicin: MTT, cell line not given, fits MCF-7 IC50 values; for fold reduction of potency and selectivity relative to 18: MCF-7, bromo replaced by chloro or nitro
Procedure, shortened: as §1

calf thymus DNA (ctDNA) = assay: DNA damage by terbium; format: biochemical; details: 24 h incubation, Tb fluorescence 545 nm
MCF-7 cells [3] = assay: MCF-7 cell cycle analysis by flow cytometry; format: cell-based, human; details: MCF-7, 24 h treatment with IC50
MCF-7 cells [4] = assay: Annexin V-FITC/PI double staining apoptosis assay; format: cell-based, human; details: MCF-7, 24 h treatment with IC50

Structure (SMILES)	IC50 [1] [nM]	Wi-38 IC100 [1] [µM]	IC50 (MDA-MB 231 cells) [nM]	MDA-MB 231 SI (selectivity index) (MDA-MB 231 cells)	IC50 (MCF-7 cells [2]) [nM]	MCF-7 SI (selectivity index) (MCF-7 cells [2])	cytotoxicity compared to doxorubicin (MCF-7 cells [2])	LOD (minimum concentration inducing detectable DNA damage) (calf thymus DNA (ctDNA)) [nM]	LOQ (calf thymus DNA (ctDNA)) [nM]	cell cycle distribution compared to untreated cells (MCF-7 cells [3])	early apoptosis (MCF-7 cells [4]) [%]	late apoptosis (MCF-7 cells [4]) [%]	total cell death (apoptosis induction) (MCF-7 cells [4]; control 0.73%) [%]	necrotic cells (MCF-7 cells [4]; control 1.34%) [%]	fold reduction of potency and selectivity relative to 18 (MCF-7 cells [2]) [fold]
CC(=O)Nc1c(N)nc(S)[nH]c1=O [Compound 3, N-(4-amino-2-mercapto-6-oxo-1,6-dihydropyrimidin-5-yl)acetamide]	1340 ± 72	0.103 ± 0.045	1440 ± 255	0.930	832 ± 48	1.615	–	–	–	–	–	–	–	–	–
CCOC(=O)CSc1nc(N)c(NC(C)=O)c(=O)[nH]1 [Compound 4, Ethyl 2-((5-Acetamido-4-amino-6-Oxo-1,6-dihydropyrimidin-2-yl)thio)acetate]	852 ± 11	0.352 ± 0.012	840 ± 50	1.014	266 ± 15	3.203	–	–	–	–	–	–	–	–	–
CC(=O)Nc1c(N)nc(SCC(=O)NN)[nH]c1=O [Compound 5, N-(4-amino-2-((2-hydrazinyl-2-oxoethyl)thio)-6-oxo-1,6-dihydropyrimidin-5-yl)acetamide]	801 ± 31	0.240 ± 0.003	826 ± 46	0.969	50 ± 8	16.02	surpassed doxorubicin	10.64	35.48	increased DNA content during S	29.11	17.64	46.75	5.39	–
CC(=O)Nc1c(N)nc(SCC(=O)N/N=C/c2ccc(Cl)cc2)[nH]c1=O [Compound 6, (E)-N-(4-amino-2-((2-(2-(4-chlorobenzylidene)hydrazinyl)-2-oxoethyl)thio)-6-oxo-1,6-dihydropyrimidin-5-yl)acetamide]	692 ± 64	0.037 ± 0.007	681 ± 29	1.016	445 ± 15	1.555	–	–	–	–	–	–	–	–	–
CC(=O)Nc1c(N)nc(SCC(=O)N/N=C/c2ccc(Br)cc2)[nH]c1=O [Compound 7, (E)-N-(4-amino-2-((2-(2-(4-bromobenzylidene)hydrazinyl)-2-oxoethyl)thio)-6-oxo-1,6-dihydropyrimidin-5-yl)acetamide]	408 ± 81	0.232 ± 0.003	616 ± 20	0.662	167 ± 40	–	surpassed doxorubicin	–	–	–	–	–	–	–	–
CC(=O)Nc1c(N)nc(SCC(=O)N/N=C/c2ccc([N+](=O)[O-])cc2)[nH]c1=O [Compound 8, (E)-N-(4-amino-2-((2-(2-(4-nitrobenzylidene)hydrazinyl)-2-oxoethyl)thio)-6-oxo-1,6-dihydropyrimidin-5-yl)acetamide]	713 ± 44	0.491 ± 0.084	583 ± 20	1.222	146 ± 11	4.883	surpassed doxorubicin	30.03	100.12	–	–	–	–	–	–
COc1ccc(/C=N/NC(=O)CSc2nc(N)c(NC(C)=O)c(=O)[nH]2)cc1 [Compound 9, (E)-N-(4-amino-2-((2-(2-(4-methoxybenzylidene)hydrazinyl)-2-oxoethyl)thio)-6-oxo-1,6-dihydropyrimidin-5-yl)acetamide]	1050 ± 25	0.424 ± 0.020	683 ± 1	1.531	217 ± 16	4.820	–	–	–	–	–	–	–	–	–
CC(=O)Nc1c(N)nc(SCC(=O)N/N=C/c2ccccc2O)[nH]c1=O [Compound 10, (E)-N-(4-amino-2-((2-(2-(2-hydroxybenzylidene)hydrazinyl)-2-oxoethyl)thio)-6-oxo-1,6-dihydropyrimidin-5-yl)acetamide]	501 ± 49	0.241 ± 0.037	590 ± 49	0.849	102 ± 1	4.911	surpassed doxorubicin	–	–	–	–	–	–	–	–
Cc1cc(=O)n2c(C)n[nH]c2n1 [Compound 14, 3,7-Dimethyl-1,2,4-triazolo[4,3-a]pyrimidin-5(1H)-one]	1510 ± 41	0.206 ± 0.014	1260 ± 52	1.200	292 ± 10	5.157	–	–	–	–	–	–	–	–	–
COC(=O)Cn1nc(C)n2c(=O)cc(C)nc12 [Compound 15, Methyl 2-(3,7-dimethyl-5-oxo-1,2,4-triazolo[4,3-a]pyrimidin-1(5H)-yl)acetate]	1170 ± 22	0.237 ± 0.017	1280 ± 56	0.912	617 ± 29	1.894	–	–	–	–	–	–	–	–	–
Cc1cc(=O)n2c(C)nn(CC(=O)NN)c2n1 [Compound 16, 2-(3,7-Dimethyl-5-oxo-1,2,4-triazolo[4,3-a]pyrimidin-1(5H)-yl)acetohydrazide]	978 ± 13	0.115 ± 0.033	1128 ± 2	0.867	544 ± 8	1.797	–	–	–	–	–	–	–	–	–
Cc1cc(=O)n2c(C)nn(CC(=O)N/N=C/c3ccc(Cl)cc3)c2n1 [Compound 17, (E)-N′-(4-chlorobenzylidene)-2-(3,7-dimethyl-5-oxo-1,2,4-triazolo[4,3-a]pyrimidin-1(5H)-yl)acetohydrazide]	593 ± 24	0.124 ± 0.034	632 ± 29	0.938	403 ± 62	1.471	–	–	–	–	–	–	–	–	5
Cc1cc(=O)n2c(C)nn(CC(=O)N/N=C/c3ccc(Br)cc3)c2n1 [Compound 18, (E)-N′-(4-bromobenzylidene)-2-(3,7-dimethyl-5-oxo-1,2,4-triazolo[4,3-a]pyrimidin-1(5H)-yl)acetohydrazide]	593 ± 5	0.111 ± 0.005	559 ± 29	1.060	42 ± 9	14.119	surpassed doxorubicin	–	–	–	–	–	–	–	–
Cc1cc(=O)n2c(C)nn(CC(=O)N/N=C/c3ccc([N+](=O)[O-])cc3)c2n1 [Compound 19, (E)-N′-(4-nitrobenzylidene)-2-(3,7-dimethyl-5-oxo-1,2,4-triazolo[4,3-a]pyrimidin-1(5H)-yl)acetohydrazide]	612 ± 34	0.329 ± 0.031	820 ± 90	0.746	201 ± 39	3.044	–	–	–	–	–	–	–	–	10
COc1ccc(/C=N/NC(=O)Cn2nc(C)n3c(=O)cc(C)nc23)cc1 [Compound 20, (E)-N′-(4-methoxybenzylidene)-2-(3,7-dimethyl-5-oxo-1,2,4-triazolo[4,3-a]pyrimidin-1(5H)-yl)acetohydrazide]	723 ± 20	0.280 ± 0.037	856 ± 19	0.844	334 ± 20	–	–	–	–	–	–	–	–	–	–
Cc1cc(=O)n2c(C)nn(CC(=O)N/N=C/c3ccccc3O)c2n1 [Compound 21, (E)-N′-(2-hydroxybenzylidene)-2-(3,7-dimethyl-5-oxo-1,2,4-triazolo[4,3-a]pyrimidin-1(5H)-yl)acetohydrazide]	518 ± 8	0.269 ± 0.026	697 ± 24	0.743	52 ± 10	9.961	surpassed doxorubicin	–	–	–	–	–	–	–	–
COc1cccc2c1C(=O)c1c(O)c3c(c(O)c1C2=O)C[C@@](O)(C(=O)CO)C[C@@H]3O[C@H]1C[C@H](N)[C@H](O)[C@H](C)O1 [DOX., doxorubicin, reference compound]	322 ± 25	0.119 ± 0.005	487 ± 18	0.661	198 ± 11	1.626	–	0.76	2.56	–	–	–	–	–	–

From article PMC11097374 (ACS Omega, 2024)
